As a reminder, the IC50 is the concentration that inhibits the measured activity by half. The low end stands for higher potency, the high end for lower potency.

The results in this text go back to ChEMBL document CHEMBL4130442, “Design, synthesis and structure-activity relationship studies of a focused library of pyrimidine moiety with anti-proliferative and anti-metastasis activities in triple negative breast cancer” (Eur J Med Chem, 2017).

Series [1] concerns MDA-MB-231. Put plainly: Antiproliferative activity against human MDA-MB-231 cells incubated for 48 hrs by MTT assay. It is filed as functional, cell-based. The conditions noted are these: MDA-MB-231, 48 h. In outline:
(§1)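 MDA-MB-231 cells grown in DMEM with 10% FBS under 5% CO2 were seeded at 5×10^4 cells/ml. After 24 h, a concentration series was added for 24, 48 or 72 h and viability was read by MTT. IC50 is mean ± SD of triplicates.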
In general terms: Formazan colour is commonly taken as a measure of viable cells.

Series [2] concerns MDA-MB-231. Put plainly: Antiproliferative activity against human MDA-MB-231 cells incubated for 72 hrs by MTT assay. In kind it is functional, cell-based. Particulars: MDA-MB-231, 72 h. In outline: as §1
Series [3] deals with MDA-MB-231. Description: Induction of autophagy in human MDA-MB-231 cells assessed as change in Beclin-1 protein level at 2.5 uM incubated for 24 hrs by Western blot method relative to untreated control. In kind it is functional. In outline: (§2)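 MDA-MB-231 cells were exposed for 24 h. Adherent and floating cells were pooled and lysed for 1 h at 4 °C in 50 mM Hepes pH 7.4 with 1% Triton X-100, orthovanadate, NaF, EDTA, PMSF, aprotinin and leupeptin. After 12,000 rpm clearing, equal protein was run on 10-15% SDS-PAGE and blotted to PVDF. Detection used HRP-ECL, with β-actin as loading control and densitometric quantification.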
On the technique in general: Immunoblotting shows a protein as a band on a membrane.

The subject of series [4] is MDA-MB-231. Put plainly: Induction of apoptosis in human MDA-MB-231 cells at 2.5 to 10 uM incubated for 24 hrs by Annexin V/propidium iodide staining based flow cytometry. It is filed as functional, cell-based. (In flow cytometry, cells or beads pass a laser one at a time.)
The target in series [5] is T1, Platelet-derived growth factor receptor beta (Homo sapiens, UniProt P09619). Description: Inhibition of PDGFRbeta in human MDA-MB-231 cells assessed as PDGFRbeta Tyr740 phosphorylation level at 10 uM incubated for 24 hrs by Western blot relative to untreated control. It is filed as cell-based. The method in brief:
(§3)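 Cells were treated 24 h at several concentrations. Pooled adherent and floating cells were lysed in Hepes 50 mM pH 7.4 / 1% Triton X-100 buffer with vanadate, NaF, EDTA, PMSF, aprotinin and leupeptin. Equal protein was run on 10-15% SDS-PAGE and blotted to PVDF. PDGFR-β-AKT-ULK1 pathway phospho-proteins were probed and detected by ECL, with β-actin as loading control.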

The target in series [6] is T1, Platelet-derived growth factor receptor beta. Put plainly: Inhibition of PDGFRbeta in human MDA-MB-231 cells assessed as Akt Thr305 phosphorylation level at 10 uM incubated for 24 hrs by Western blot relative to untreated control. In kind it is cell-based. In outline: as §3
For series [7] the target is unchanged. Description: Inhibition of PDGFRbeta in human MDA-MB-231 cells assessed as Akt Ser473 phosphorylation level at 2.5 uM incubated for 24 hrs by Western blot relative to untreated control. In kind it is cell-based. In outline: as §3
The target is the same in series [8]. Description: Inhibition of PDGFRbeta in human MDA-MB-231 cells assessed as ULK Ser317 phosphorylation level at 2.5 uM incubated for 24 hrs by Western blot relative to untreated control. In kind it is cell-based. The method in brief:
as §3

In series [9] the test system is MDA-MB-231. Description: Effect on total PDGFRbeta protein level in human MDA-MB-231 cells at 5 uM incubated for 24 hrs by Western blot relative to untreated control. It is filed as ADME, cell-based. The conditions noted are these: mda-mb-231, 24 h. In outline:
as §2

Series [10] relates to MDA-MB-231. Description: Effect on total Akt protein level in human MDA-MB-231 cells at 2.5 uM incubated for 24 hrs by Western blot relative to untreated control. Particulars: mda-mb-231, 24 h. In kind it is ADME, cell-based. In outline: as §2
The subject of series [11] is MDA-MB-231. Put plainly: Effect on total Akt protein level in human MDA-MB-231 cells at 5 uM incubated for 24 hrs by Western blot relative to untreated control. In kind it is ADME, cell-based. The conditions noted are these: mda-mb-231, 24 h. In outline:
as §2

Series [12] relates to MDA-MB-231. Put plainly: Effect on total mTOR protein level in human MDA-MB-231 cells at 5 uM incubated for 24 hrs by Western blot relative to untreated control. In kind it is ADME, cell-based. The conditions noted are these: mda-mb-231, 24 h. The method in brief: as §2
Series [13] has as its system MDA-MB-231. Put plainly: Effect on total ULK1 protein level in human MDA-MB-231 cells at 5 uM incubated for 24 hrs by Western blot relative to untreated control. In kind it is ADME, cell-based. Particulars: mda-mb-231, 24 h. The method in brief:
as §2

Series [14] relates to MDA-MB-231. Put plainly: Effect on total ULK1 protein level in human MDA-MB-231 cells at 10 uM incubated for 24 hrs by Western blot relative to untreated control. It is filed as ADME, cell-based. Particulars: mda-mb-231, 24 h. The method in brief: as §2
Series [15] concerns MDA-MB-231. Put plainly: Effect on total PDGFRbeta protein level in human MDA-MB-231 cells at 2.5 uM incubated for 24 hrs in presence of control siRNA by Western blot relative to untreated control. It is filed as ADME, cell-based. The conditions noted are these: mda-mb-231, 24 h. In outline:
as §2

In series [16] the test system is MDA-MB-231. Put plainly: Effect on total Akt protein level in human MDA-MB-231 cells at 2.5 uM incubated for 24 hrs in presence of PDGFRbeta siRNA by Western blot relative to untreated control. In kind it is ADME, cell-based. The conditions noted are these: mda-mb-231, 24 h. The method in brief:
as §2

Series [17] relates to MDA-MB-231. Description: Induction of autophagy in human MDA-MB-231 cells assessed as change in LC3-2 protein level at 2.5 uM incubated for 24 hrs in absence of PDGFRbeta siRNA by Western blot method relative to untreated control. In kind it is functional. In outline: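 Before treatment, MDA-MB-231 cells were transfected with control or PDGFR-β siRNA, then exposed to 2.5 μM compound for 24 h. Lysates of pooled adherent and floating cells were immunoblotted (10-15% SDS-PAGE, PVDF, ECL) for PDGFR-β-AKT-ULK1 autophagy signalling markers, with β-actin as loading control.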

Series [18] has as its target T1, Platelet-derived growth factor receptor beta. Put plainly: Inhibition of PDGFRbeta in human MDA-MB-231 cells assessed as Akt Thr305 phosphorylation level at 2.5 uM incubated for 24 hrs in absence of PDGFRbeta siRNA by Western blot relative to untreated control. It is filed as cell-based. The method in brief: (§4)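 Cells were transfected with control or PDGFR-β siRNA, then treated with 2.5 μM compound for 24 h. PDGFR-β-AKT-ULK1 pathway phospho-proteins were assessed by western blot: lysis in Hepes pH 7.4 / Triton buffer, 10-15% SDS-PAGE, PVDF, ECL detection, β-actin as loading control.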

Series [19] has the same target. Put plainly: Inhibition of PDGFRbeta in human MDA-MB-231 cells assessed as ULK Ser555 phosphorylation level at 2.5 uM incubated for 24 hrs in presence of control siRNA by Western blot relative to untreated control. In kind it is cell-based. The method in brief:
as §4

Series [20] shares this target. Put plainly: Inhibition of PDGFRbeta in human MDA-MB-231 cells assessed as ULK Ser555 phosphorylation level at 2.5 uM incubated for 24 hrs in absence of PDGFRbeta siRNA by Western blot relative to untreated control. It is filed as cell-based. The method in brief: as §4
Series [21] shares this target. Put plainly: Inhibition of PDGFRbeta in human MDA-MB-231 cells assessed as C-Raf Ser259 phosphorylation level at 2.5 uM incubated for 24 hrs in presence of PDGFRbeta siRNA by Western blot relative to untreated control. In kind it is cell-based.
The target is the same in series [22]. Description: Inhibition of PDGFRbeta in human MDA-MB-231 cells assessed as C-Raf Ser338 phosphorylation level at 10 uM incubated for 24 hrs in presence of PDGFRbeta siRNA by Western blot relative to untreated control. In kind it is cell-based.
In series [23] the target is Dual specificity mitogen-activated protein kinase kinase; MEK1/2 (Homo sapiens) (UniProt P36507+Q02750). Put plainly: Inhibition of MEK1/2 in human MDA-MB-231 cells assessed as MEK1/2 Ser217/221 phosphorylation level at 5 uM incubated for 24 hrs in presence of PDGFRbeta siRNA by Western blot relative to untreated control. It is filed as cell-based.
Sequence of Dual specificity mitogen-activated protein kinase kinase; MEK1/2 (Homo sapiens) (P36507 whole entry, looked up): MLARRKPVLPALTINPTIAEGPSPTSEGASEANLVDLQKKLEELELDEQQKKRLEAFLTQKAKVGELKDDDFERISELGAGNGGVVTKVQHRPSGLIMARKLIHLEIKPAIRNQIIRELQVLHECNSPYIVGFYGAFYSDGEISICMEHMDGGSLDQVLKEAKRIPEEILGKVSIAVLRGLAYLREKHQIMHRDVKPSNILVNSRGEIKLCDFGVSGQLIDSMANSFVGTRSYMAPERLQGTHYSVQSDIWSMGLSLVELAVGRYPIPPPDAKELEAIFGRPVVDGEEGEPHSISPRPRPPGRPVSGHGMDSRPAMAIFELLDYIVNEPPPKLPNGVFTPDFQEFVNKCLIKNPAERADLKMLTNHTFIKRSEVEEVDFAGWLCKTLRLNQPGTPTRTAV
Sequence of Dual specificity mitogen-activated protein kinase kinase; MEK1/2 (Homo sapiens) (Q02750 whole entry, looked up): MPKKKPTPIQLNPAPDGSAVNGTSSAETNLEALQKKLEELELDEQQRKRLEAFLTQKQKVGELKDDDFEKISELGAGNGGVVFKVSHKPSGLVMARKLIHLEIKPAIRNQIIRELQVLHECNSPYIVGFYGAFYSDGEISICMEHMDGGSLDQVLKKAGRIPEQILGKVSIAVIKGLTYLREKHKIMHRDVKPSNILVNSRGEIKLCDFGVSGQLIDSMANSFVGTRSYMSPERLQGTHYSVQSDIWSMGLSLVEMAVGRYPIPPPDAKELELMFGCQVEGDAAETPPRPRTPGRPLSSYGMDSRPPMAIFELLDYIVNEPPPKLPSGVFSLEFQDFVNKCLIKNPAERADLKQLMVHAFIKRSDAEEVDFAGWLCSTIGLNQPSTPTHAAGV
For series [24], the target named is Mitogen-activated protein kinase; ERK1/ERK2 (Homo sapiens) (UniProt P27361+P28482). Description: Inhibition of ERK1/2 in human MDA-MB-231 cells assessed as ERK1/2 Thr202/Tyr204 phosphorylation level at 2.5 uM incubated for 24 hrs in presence of PDGFRbeta siRNA by Western blot relative to untreated control. In kind it is cell-based.
Sequence of Mitogen-activated protein kinase; ERK1/ERK2 (Homo sapiens) (P27361 whole entry, looked up): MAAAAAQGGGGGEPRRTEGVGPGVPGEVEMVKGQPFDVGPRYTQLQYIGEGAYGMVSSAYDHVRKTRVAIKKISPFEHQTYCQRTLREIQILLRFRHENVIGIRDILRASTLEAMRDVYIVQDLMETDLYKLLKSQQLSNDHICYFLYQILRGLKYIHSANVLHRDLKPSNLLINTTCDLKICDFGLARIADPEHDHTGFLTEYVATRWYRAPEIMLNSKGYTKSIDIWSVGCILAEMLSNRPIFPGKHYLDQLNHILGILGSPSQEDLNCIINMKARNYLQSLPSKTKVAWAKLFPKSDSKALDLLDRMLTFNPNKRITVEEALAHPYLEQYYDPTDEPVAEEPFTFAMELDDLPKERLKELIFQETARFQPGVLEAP
Sequence of Mitogen-activated protein kinase; ERK1/ERK2 (Homo sapiens) (P28482 whole entry, looked up): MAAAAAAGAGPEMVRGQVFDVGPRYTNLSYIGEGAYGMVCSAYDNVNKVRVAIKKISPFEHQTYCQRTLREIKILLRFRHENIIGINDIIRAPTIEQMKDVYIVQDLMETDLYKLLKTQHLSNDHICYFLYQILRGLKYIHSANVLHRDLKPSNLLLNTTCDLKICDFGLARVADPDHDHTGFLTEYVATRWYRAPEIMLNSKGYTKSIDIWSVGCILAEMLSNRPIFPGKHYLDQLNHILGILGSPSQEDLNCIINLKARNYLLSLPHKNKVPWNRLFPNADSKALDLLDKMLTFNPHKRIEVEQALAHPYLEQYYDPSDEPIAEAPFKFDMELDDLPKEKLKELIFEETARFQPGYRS

The source made the active and inactive calls. The rule behind the calls is not given here.

T1 sequence (P09619 whole entry): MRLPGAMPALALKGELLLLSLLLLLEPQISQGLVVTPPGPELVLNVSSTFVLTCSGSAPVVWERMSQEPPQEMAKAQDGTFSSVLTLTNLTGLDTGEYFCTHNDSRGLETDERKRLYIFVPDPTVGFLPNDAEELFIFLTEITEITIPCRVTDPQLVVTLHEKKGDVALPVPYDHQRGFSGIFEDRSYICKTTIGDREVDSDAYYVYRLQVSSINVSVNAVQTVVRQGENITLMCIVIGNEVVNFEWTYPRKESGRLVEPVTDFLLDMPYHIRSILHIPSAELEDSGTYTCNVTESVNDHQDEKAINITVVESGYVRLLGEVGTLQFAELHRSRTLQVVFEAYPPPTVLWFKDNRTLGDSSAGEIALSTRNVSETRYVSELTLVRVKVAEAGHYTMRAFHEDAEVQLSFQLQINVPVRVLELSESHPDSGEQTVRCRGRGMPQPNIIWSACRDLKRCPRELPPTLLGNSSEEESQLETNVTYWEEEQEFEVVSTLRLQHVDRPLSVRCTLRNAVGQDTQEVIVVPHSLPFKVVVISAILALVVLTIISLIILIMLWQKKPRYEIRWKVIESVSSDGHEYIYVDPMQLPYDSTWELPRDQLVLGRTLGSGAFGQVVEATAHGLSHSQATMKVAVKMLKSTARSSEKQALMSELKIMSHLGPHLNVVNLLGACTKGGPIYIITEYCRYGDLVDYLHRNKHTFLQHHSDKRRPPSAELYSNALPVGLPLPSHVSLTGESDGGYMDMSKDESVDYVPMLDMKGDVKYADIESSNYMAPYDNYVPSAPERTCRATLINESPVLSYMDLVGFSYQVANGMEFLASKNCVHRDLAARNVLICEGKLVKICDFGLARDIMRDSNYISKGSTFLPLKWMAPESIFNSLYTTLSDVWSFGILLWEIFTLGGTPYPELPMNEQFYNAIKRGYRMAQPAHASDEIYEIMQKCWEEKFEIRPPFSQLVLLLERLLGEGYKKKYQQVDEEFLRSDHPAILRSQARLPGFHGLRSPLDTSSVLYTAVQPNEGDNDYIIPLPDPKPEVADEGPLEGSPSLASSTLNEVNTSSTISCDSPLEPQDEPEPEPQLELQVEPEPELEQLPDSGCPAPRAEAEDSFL

As for `COc1cccc(Nc2cc(N3CCN(C(=O)Nc4ccc(C(F)(F)F)cc4)CC3)ncn2)c1`, the IC50 was 680 nM with MDA-MB-231 [1] and 630 nM with MDA-MB-231 [2]. Also, the “fold change (FC)” value with MDA-MB-231 [3] worked out at 2.3; in [5], 0.61; in series [6], 0.12; in series [7] it was 0.45; in series [8], 1.5; in the series with MDA-MB-231 [9], 1.1. In addition, the “fold change (FC)” value with MDA-MB-231 [10] stood at 0.89; with MDA-MB-231 [11], 0.84; with MDA-MB-231 [12], 0.31; in the series on MDA-MB-231 [13], 0.91; in the series with MDA-MB-231 [14], 0.99; in the series with MDA-MB-231 [15], 0.05. For the same compound, the “fold change (FC)” value in the series on MDA-MB-231 [16] was 0.63; in the series on MDA-MB-231 [17] it was 2.87; in series [18], 0.05; in series [19], 3.21; in series [20] it was 3.67; in [21] it was 0.95. Moreover, the fold change (FC) was 0.66 in [22], 1.05 in series [23] and 1.05 in [24]. Besides, in the series with MDA-MB-231 [4], the outcome was Active.
